Screening results from PubChem BioAssay.
An excerpt weighted towards active compounds, which were near 5.1% of everything screened.
STAT1 act – activators of IFN-gamma induced STAT1 signaling; NIH 3T3 STAT1-luciferase reporter, luminescence; 100% = IFN-gamma alone, no compound; activation (% of control), % at 5.5 µM; 2.6% of 200,000 active;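 active = activation above the screen-wide mean activation plus 3 SD, cut at about 130% in these data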;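 note: raw ratio to IFN-gamma control signal so 100% means no change and 0% no light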
STAT3 activator – increases IL-6 driven STAT3 reporter signal. U3A cells, IL-6 STAT3-luciferase reporter, luminescence; 100% = signal with IL-6 EC80 alone. activation (% of control), % at 5.6 µM. 0.91% of 190,000 active. AID 871;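 active = activation above the screen-wide mean of compound activation plus 3 SD, cut at about 130% in these data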;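 note: 0% = background luminescence of wells with medium and substrate only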
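Material: STAT3-luciferase reporter U3A cells. Controls: IL-6-treated wells, 100% activation. Read-out: % activation versus median of IL-6-stimulated wells. Probe or stimulus: IL-6 stimulus at 33 ng/mL final. Timing: compound 1 h, then IL-6 6 h at 37 °C. Signal: reporter luminescence signal.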
STAT3 inh – STAT3 signaling inhibition. U3A cells, IL-6 STAT3-luciferase reporter, luminescence; host cell line lacks STAT1. inhibition, % at 5.5 µM. 0.89% of 190,000 active. AID 862;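 active = inhibition above the mean inhibition across all screened compounds plus 3 SD, cut at about 44% in these data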;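 note: 0% = DMSO only wells and 100% = 100 µM nifuroxazide control wells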
APP 5'UTR act – APP 5'UTR luciferase reporter activation; SH-SY5Y APP 5'UTR luciferase reporter, luminescence; zero percent = DMSO vehicle wells; activation, % at 2 µM; 1% of 190,000 active;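 active = activation above a set limit, based on mean plus 3 SD of controls, cut at about 140% in these data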
NF-kB expr up – NF-kB expression increase, human neuronal cells; NF-kB reporter expression; stronger effect = higher value; fold change at 12.5 µM; 1.6% of 190,000 active; AID 1239; in the data active = fold change above about 3.3
STAT1 inh – STAT1 signaling inhibition. NIH 3T3 STAT1-luciferase reporter, IFN-gamma, luminescence. inhibition, % at 5.5 µM. 0.35% of 200,000 active;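 active = inhibition above a set limit, the mean inhibition across all tested compounds plus 3 SD, cut at about 34% in these data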;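 note: 0% = IFN-gamma with DMSO and 100% = IFN-gamma with 300 µM nifuroxazide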
The depositor's hits bear a star; · = not tested or not shown.

SMILES | STAT1 act | STAT3 activator | STAT3 inh | APP 5'UTR act | NF-kB expr up | STAT1 inh
O=C(CN(CCc1ccccc1)S(=O)(=O)c1ccc(Br)cc1)N/N=C/c1ccccc1C(=O)O | 95 | 91 | 12 | 11 | 0.98 | 6
Cc1ccc(N=Cc2sc(O)c3ccccc23)c(C)c1 | 147* | 92 | 13 | 12 | 1.3 | -53
CC(=O)c1c(N2CCN(C)CC2)[nH]c(-c2ccccc2)nc1=S | 106 | 100 | 4 | -4 | 0.95 | -7
COc1ccc(C(=O)C2CCCN(C3Cc4ccccc4C3)C2)cc1OC (stereo unspecified) | 100 | 98 | 4 | -15 | 0.98 | -1
Cn1c(NCc2ccc(Cl)cc2)nc2ccccc21 | 136* | 101 | 8 | 70 | 0.79 | -39
CCOC(=O)Cc1csc(NS(=O)(=O)c2ccc(OC)cc2)n1 | 101 | 100 | 5 | -19 | 1 | -1
O=C(CSC1=NCCS1)Nc1ccc(F)cc1 | 96 | 95 | 13 | -17 | 1.3 | 2
O=c1cc(-c2ccccc2F)oc2ccccc12 | 135* | 101 | 2 | 64 | 2.3 | -38
O=C(Nc1ccc2ccccc2c1)c1cccnc1 | 137* | 94 | 15 | 125 | 5* | -41
COc1ccc(-c2nnc(SCC(=O)c3cccs3)o2)cc1 | 134* | 118 | -17 | 72 | 3.7* | -35
COc1ccc(-c2csc(/N=C/N(C)C)n2)cc1OC | 114 | 108 | -10 | 19 | 1.4 | -15
CCN(C1CCCCC1)S(=O)(=O)c1ccc(S(=O)(=O)NCCc2ccncc2)cc1 | 102 | 111 | -6 | 18 | 1.4 | -1
O=C(Nc1ccccc1)c1ccc(-c2ccc(F)cc2)s1 | 143* | 109 | -3 | 75 | 2.2 | -50
Cc1cccc(C(=O)NCC(=O)N2CC(=O)Nc3ccccc32)c1 | 101 | 105 | 2 | 10 | 1.1 | -1
Cc1ccc(NC(=O)C2OCCc3ccccc32)cc1 (stereo unspecified) | 111 | 98 | 7 | 22 | 1.7 | -12
CCn1cnc2cc(NC(=O)c3ccco3)ccc21 | 135* | 98 | 6 | 53 | 2.9 | -33
CS(=O)(=O)N1CCc2cc(C(=O)OCC(=O)c3ccccc3)ccc21 | 156* | 111 | -13 | 8 | 4* | -57
CCOC(=O)c1sc2nc3c(cc2c1N)COC(C)(C)C3 | 136* | 102 | 2 | 117 | 5.9* | -39
COc1ccc(C2=Nc3ccccc3OC2)cc1 | 123 | 100 | 4 | 128 | 8.4* | -25
CC(=O)Nc1sc2c(c1C(N)=O)CCCC2 | 105 | 105 | -5 | -7 | 1.2 | -6
COc1cc(C2C(C#N)=C(N)Oc3cc(O)ccc32)cc(OC)c1OC (stereo unspecified) | 91 | 112 | -10 | -95 | 1 | 10
CC(C)c1ccccc1NC(=O)CNC(C)c1ccc(F)cc1 (stereo unspecified) | 99 | 103 | -1 | 8 | 1.1 | 0
Cc1oc2cc3c(C(=O)N4CCCCC4)c(C)oc3cc2c1C(=O)N1CCCCC1 | 139* | 132 | -31 | 71 | 0.88 | -43
O=C(Nc1ccc(N2CCOCC2)c([N+](=O)[O-])c1)c1ccco1 | 132* | 104 | 0 | 30 | 1.8 | -38
Nc1n[nH]c(N)c1N=Nc1ccc2c(c1)OCO2 | 132* | 99 | 3 | 1 | 1.8 | -34
SMILES | STAT1 act | STAT3 activator | STAT3 inh | APP 5'UTR act | NF-kB expr up | STAT1 inh
O=C(CCc1ccccc1)Nc1ccc(F)cc1F | 109 | 98 | 4 | -47 | 1.8 | -10
CC(C)OCCCNc1ncnc2c1cnn2-c1ccccc1 | 128 | 83 | 27 | 194* | 6* | -31
C/C(=N\OCc1ccc(C#N)cc1)c1ccccc1 | 142* | 80 | 27 | 94 | 2.6 | -45
N/C(=N\OC(=O)c1cccc2ccccc12)c1cccnc1 | 128 | 136* | -39 | 63 | 1.9 | -33
COC(=O)c1sc(Nc2ccccc2)nc1C | 128 | 105 | 0 | 35 | 1.9 | -30
O=[N+]([O-])c1ccc2c(c1)nc1n2CCN(C2CCCCC2)C1 | 144* | 104 | 2 | 91 | · | -47
CCN(CC)S(=O)(=O)c1ccc(C)c(C(=O)Oc2cccc(-c3cnc4ccccc4n3)c2)c1 | 105 | 108 | -12 | 96 | 1.3 | -3
N#CCn1cnc2sc(-c3ccccc3)cc2c1=O | 123 | 94 | 11 | 19 | 1.7 | -27
CC1CN(C(=O)c2cccc(COc3ccc(Br)cc3)c2)CC(C)O1 (stereo unspecified) | 124 | 120 | -21 | 72 | 2.5 | -27
N#Cc1ccc(NC(=S)NC(=O)CCc2ccc(S(=O)(=O)N3CCOCC3)cc2)cc1 | 106 | 89 | 16 | 28 | 1.1 | -9
N#Cc1c(NC(=S)NC(=O)c2ccccc2)sc2c1CCCC2 | 111 | 97 | 1 | 38 | 1.2 | -13
CCS(=O)(=O)N1Cc2ccccc2CC1C(=O)Nc1nc2ccccc2[nH]1 (stereo unspecified) | 118 | 114 | -10 | 182* | 0.86 | -20
Cc1nc(N/N=C/c2ccccn2)sc1C | 29 | 25 | 89* | -5 | 1.1 | 80*
O=C(Nc1ccc(NC(=O)c2cccs2)cc1Cl)c1ccco1 | 131* | 94 | 18 | 72 | 2.3 | -35
Cc1ccc2nc(-c3ccc(NC(=O)Cc4cccs4)cc3)[nH]c2c1 | 145* | 87 | 21 | 109 | 2.2 | -50
COC(=O)c1ccc(COc2ccccc2[N+](=O)[O-])o1 | 115 | 102 | 1 | 33 | 1.3 | -17
CC1CN(CCCCOc2ccc(F)cc2)CC(C)O1 (stereo unspecified) | 106 | 99 | 10 | -1 | 1.4 | -8
COc1cc(/C=N/N=C2/NC(=O)C(CC(=O)O)S2)ccc1OCc1ccc(Cl)cc1 (stereo unspecified) | 130* | 107 | -6 | 84 | 2.5 | -33
Cc1cc(Br)ccc1OCC(=O)N1CCCCCC1 | 94 | 106 | -6 | 12 | 1.1 | 6
Cc1ccc(Cl)c(OCC(=O)Nc2ccc3c(c2)OCCO3)c1 | 123 | 97 | 8 | 160* | 3.8* | -25
O=[N+]([O-])CC(=Nc1ccc(Cl)cc1)N/N=C\c1oc(O)c2ccccc12 | 104 | 136* | -37 | -5 | 1.2 | -5
C/C(=N\NC(=O)c1cccs1)c1cccnc1 | 115 | 100 | 5 | 11 | 1.6 | -16
Cc1cccc(NC2SC(=O)NC2=O)c1 (stereo unspecified) | 102 | 92 | 12 | -3 | 1.1 | -2
COc1cc(NC(=O)c2ccccc2)cc(OC)c1 | 113 | 99 | 7 | 137* | 3.4* | -15
Cc1ccc2cn[nH]c2c1N | 91 | 130 | -19 | 4 | 0.9 | 10
COc1ccc(-c2noc(-c3ccc4c(c3)OCO4)n2)cc1 | 122 | 88 | 17 | 23 | 3.9* | -24
